Calls of active or inactive are those of the source.
Assays:
Canis familiaris [1] = assay: Immunostimulatory activity in mongrel dog infected with Trypanosoma cruzi Berenice-78 assessed as production of antibody IgG at 12 mg/kg, po BID for 90 days measured after 6 months by ELISA; format: functional, organism-based; set-up: dose 12 mg/kg; settings: Canis lupus familiaris
Method in brief: (§1)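 Serum was taken before inoculation and then monthly until 6 months posttreatment, and stored at −80°C. ELISA plates were coated with alkaline extract of Y-strain parasites grown to exponential phase in LIT medium. Bound total IgG or IgG2 was detected with peroxidase-labeled anti-dog conjugates and read at 490 nm. Cutoff was the mean absorbance of 10 uninfected dogs plus 2 SD.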

Canis familiaris [2] = assay: Immunostimulatory activity in mongrel dog infected with Trypanosoma cruzi Berenice-78 assessed as production of antibody IgG2 at 12 mg/kg, po BID for 90 days measured after 6 months by ELISA; format: functional, organism-based; set-up: dose 12 mg/kg; settings: Canis lupus familiaris; method in brief: as §1
Canis familiaris [3] = assay: Immunostimulatory activity in mongrel dog infected with Trypanosoma cruzi Y assessed as production of antibody IgG at 12 mg/kg, po BID for 90 days measured after 6 months by ELISA; format: functional, organism-based; set-up: dose 12 mg/kg; settings: Canis lupus familiaris; method in brief: as §1
Canis familiaris [4] = assay: Immunostimulatory activity in mongrel dog infected with Trypanosoma cruzi Y assessed as production of antibody IgG2 at 12 mg/kg, po BID for 90 days measured after 6 months by ELISA; format: functional, organism-based; set-up: dose 12 mg/kg; settings: Canis lupus familiaris; method in brief: as §1
Canis familiaris [5] = assay: Toxicity in mongrel dog infected with Trypanosoma cruzi Berenice-78 assessed as weight loss at 12 mg/kg, po BID for 90 days started 12 to 22 days postinfection measured after 1 day; format: organism-based, Canis lupus familiaris; set-up: dose 12 mg/kg, route oral; settings: in vivo, 24 h
Method in brief: (§2)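 Body weight gain, in kg, was recorded for infected dogs 1 day and 6 months after the end of oral b.i.d. treatment. Treated animals were compared with infected untreated and noninfected control groups.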

Canis familiaris [6] = assay: Toxicity in mongrel dog infected with Trypanosoma cruzi Berenice-78 assessed as weight loss at 7 mg/kg, po BID for 90 days started 12 to 22 days postinfection measured after 1 day; format: organism-based, Canis lupus familiaris; set-up: dose 7 mg/kg, route oral; settings: in vivo, 24 h; method in brief: as §2
Canis familiaris [7] = assay: Toxicity in mongrel dog infected with Trypanosoma cruzi Y assessed as weight loss at 12 mg/kg, po BID for 90 days started 12 to 22 days postinfection measured after 6 months; format: organism-based, Canis lupus familiaris; set-up: dose 12 mg/kg, route oral; settings: in vivo, 4383 h; method in brief: as §2
Canis familiaris [8] = assay: Toxicity in mongrel dog infected with Trypanosoma cruzi Y assessed as weight loss at 7 mg/kg, po BID for 90 days started 12 to 22 days postinfection measured after 6 months; format: organism-based, Canis lupus familiaris; set-up: dose 7 mg/kg, route oral; settings: in vivo, 4383 h; method in brief: as §2
Canis familiaris [9] = assay: Toxicity in mongrel dog infected with Trypanosoma cruzi Berenice-78 assessed as weight loss at 12 mg/kg, po BID for 90 days started 12 to 22 days postinfection measured after 6 months; format: organism-based, Canis lupus familiaris; set-up: dose 12 mg/kg, route oral; settings: in vivo, 4383 h; method in brief: as §2
Canis familiaris [10] = assay: Toxicity in mongrel dog infected with Trypanosoma cruzi Berenice-78 assessed as weight loss at 7 mg/kg, po BID for 90 days started 12 to 22 days postinfection measured after 6 months; format: organism-based, Canis lupus familiaris; set-up: dose 7 mg/kg, route oral; settings: in vivo, 4383 h; method in brief: as §2
Trypanosoma cruzi [11] = assay: Antimicrobial activity against Trypanosoma cruzi Y infected in mongrel dog assessed as suppression of microbial proliferation at 12 mg/kg, po BID started 12 to 22 days postinfection measured after 1 day; format: functional, organism-based; set-up: dose 12 mg/kg
Method in brief: (§3)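 Mongrel dogs, 4 months old, dewormed and vaccinated, were inoculated with 2.0 × 10^3 bloodstream trypomastigotes/kg. Oral b.i.d. (q12h) dosing began 12 to 22 days postinfection, once parasitemia appeared. Dosing ran 90 days at 12 mg/kg and 60 days at 7 mg/kg, with 5 dogs per group. Parasitemia was read by fresh-blood examination of marginal ear vein blood from day 10 of infection until parasites were undetectable.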

Trypanosoma cruzi [12] = assay: Antimicrobial activity against Trypanosoma cruzi Berenice-78 infected in mongrel dog assessed as suppression of microbial proliferation at 12 mg/kg, po BID started 12 to 22 days postinfection measured after 1 day; format: functional, organism-based; set-up: dose 12 mg/kg; method in brief: as §3
Trypanosoma cruzi [13] = assay: Antimicrobial activity against Trypanosoma cruzi Y infected in mongrel dog assessed as suppression of microbial proliferation at 7 mg/kg, po BID started 12 to 22 days postinfection measured after 1 day; format: functional, organism-based; set-up: dose 7 mg/kg; method in brief: as §3
Trypanosoma cruzi [14] = assay: Antimicrobial activity against Trypanosoma cruzi Berenice-78 infected in mongrel dog assessed as suppression of microbial proliferation at 7 mg/kg, po BID started 12 to 22 days postinfection measured after 1 day; format: functional, organism-based; set-up: dose 7 mg/kg; method in brief: as §3
Trypanosoma cruzi [15] = assay: Antimicrobial activity against Trypanosoma cruzi Y infected in mongrel dog assessed as survival of dog at 12 mg/kg, po BID started 12 to 22 days postinfection measured after 1 day; format: functional
Method in brief: (§4)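 Four-month-old mongrel dogs (five per group) received 2.0 × 10^3 Y or Berenice-78 bloodstream trypomastigotes/kg. Oral dosing began 12–22 days postinfection, when parasitemia was detected by fresh blood examination: 12 mg/kg q12h for 90 days, or 7 mg/kg q12h for 60 days. Ear-vein blood was checked from day 10. Mortality was expressed as the cumulative percentage of dead animals.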

Trypanosoma cruzi [16] = assay: Antimicrobial activity against Trypanosoma cruzi Berenice-78 infected in mongrel dog assessed as survival of dog at 12 mg/kg, po BID started 12 to 22 days postinfection measured after 1 day; format: functional; method in brief: as §4
Trypanosoma cruzi [17] = assay: Antimicrobial activity against Trypanosoma cruzi Y infected in mongrel dog assessed as survival of dog at 7 mg/kg, po BID started 12 to 22 days postinfection measured after 1 day; format: functional; method in brief: as §4
Trypanosoma cruzi [18] = assay: Antimicrobial activity against Trypanosoma cruzi Berenice-78 infected in mongrel dog assessed as survival of dog at 7 mg/kg, po BID started 12 to 22 days postinfection measured after 1 day; format: functional; method in brief: as §4
Trypanosoma cruzi [19] = assay: Antimicrobial activity against Trypanosoma cruzi Y infected in mongrel dog assessed as parasite level in blood of dog at 7 mg/kg, po BID started 12 to 22 days postinfection measured after 30 days by PCR analysis; format: functional
Method in brief: (§5)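 Blood PCR for T. cruzi on treated dogs (n = 5 per group) at 1 and 6 months posttreatment. Each reaction took 2 μl blood DNA template in Tris-HCl pH 9.0, 75 mM KCl, 3.5 mM MgCl2 and 0.2 mM dNTPs. Cycling was 95°C 5 min, then 2 cycles annealing at 30°C, 33 cycles at 40°C, and 72°C 5 min. Products were run on 6% polyacrylamide and silver stained. Reported as rate of positive animals.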

Trypanosoma cruzi [20] = assay: Antimicrobial activity against Trypanosoma cruzi Berenice-78 infected in mongrel dog assessed as parasite level in blood of dog at 7 mg/kg, po BID started 12 to 22 days postinfection measured after 30 days by PCR analysis; format: functional; method in brief: as §5
Canis familiaris [21] = assay: Immunostimulatory activity in mongrel dog infected with Trypanosoma cruzi Berenice-78 assessed as production of antibody IgG at 12 mg/kg, po BID for 90 days measured up to 30 days by ELISA; format: functional, organism-based; set-up: dose 12 mg/kg; settings: Canis lupus familiaris; method in brief: as §1
Canis familiaris [22] = assay: Immunostimulatory activity in mongrel dog infected with Trypanosoma cruzi Berenice-78 assessed as production of antibody IgG2 at 12 mg/kg, po BID for 90 days measured up to 30 days by ELISA; format: functional, organism-based; set-up: dose 12 mg/kg; settings: Canis lupus familiaris; method in brief: as §1
Canis familiaris [23] = assay: Immunostimulatory activity in mongrel dog infected with Trypanosoma cruzi Berenice-78 assessed as production of antibody IgG at 7 mg/kg, po BID for 90 days measured up to 30 days by ELISA; format: functional, organism-based; set-up: dose 7 mg/kg; settings: Canis lupus familiaris; method in brief: as §1
Canis familiaris [24] = assay: Immunostimulatory activity in mongrel dog infected with Trypanosoma cruzi Berenice-78 assessed as production of antibody IgG2 at 7 mg/kg, po BID for 90 days measured up to 30 days by ELISA; format: functional, organism-based; set-up: dose 7 mg/kg; settings: Canis lupus familiaris; method in brief: as §1
Canis familiaris [25] = assay: Immunostimulatory activity in mongrel dog infected with Trypanosoma cruzi Berenice-78 assessed as production of antibody IgG at 7 mg/kg, po BID for 90 days measured after 6 months by ELISA; format: functional, organism-based; set-up: dose 7 mg/kg; settings: Canis lupus familiaris; method in brief: as §1
Canis familiaris [26] = assay: Immunostimulatory activity in mongrel dog infected with Trypanosoma cruzi Berenice-78 assessed as production of antibody IgG2 at 7 mg/kg, po BID for 90 days measured after 6 months by ELISA; format: functional, organism-based; set-up: dose 7 mg/kg; settings: Canis lupus familiaris, in the assay text read “for 60 days” for “for 90 days”; method in brief: as §1
Canis familiaris [27] = assay: Immunostimulatory activity in mongrel dog infected with Trypanosoma cruzi Y assessed as production of antibody IgG at 7 mg/kg, po BID for 90 days measured after 6 months by ELISA; format: functional, organism-based; set-up: dose 7 mg/kg; settings: Canis lupus familiaris, in the assay text read “for 60 days” for “for 90 days”; method in brief: as §1
Canis familiaris [28] = assay: Immunostimulatory activity in mongrel dog infected with Trypanosoma cruzi Y assessed as production of antibody IgG2 at 7 mg/kg, po BID for 90 days measured after 6 months by ELISA; format: functional, organism-based; set-up: dose 7 mg/kg; settings: Canis lupus familiaris, in the assay text read “for 60 days” for “for 90 days”; method in brief: as §1
Trypanosoma cruzi [29] = assay: Antitrypanosomal activity against Trypanosoma cruzi Y infected in mongrel dog assessed as reduction in INFgamma production in right atrium at 7 mg/kg, po BID after 180 days by semiquantitative RT-PCR; format: functional, organism-based; set-up: dose 7 mg/kg; settings: Cardiac atrium
Method in brief: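 Dogs were euthanized 6 months after the end of treatment. RNA was extracted from the right atrium with acid guanidinium thiocyanate-phenol-chloroform. One microgram was DNase treated and reverse transcribed with oligo(dT) for 1 h at 42°C. IFN-γ or IL-10 cDNA was amplified with 1.5 mM MgCl2: 94°C 5 min, n cycles of 94/57/72°C, final extension 72°C 6 min. Expression was scored semiquantitatively against infected untreated and noninfected dogs.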

Trypanosoma cruzi [30] = assay: Antitrypanosomal activity against Trypanosoma cruzi Y infected in mongrel dog assessed as reduction in IL10 production in right atrium at 7 mg/kg, po BID after 180 days by semiquantitative RT-PCR; settings: Cardiac atrium
Trypanosoma cruzi [31] = assay: Antitrypanosomal activity against Trypanosoma cruzi Y infected in mongrel dog assessed as reduction in INFgamma production in right atrium at 7 mg/kg, po BID after 180 days by semiquantitative RT-PCR; settings: Cardiac atrium

Q: With O=C(Cn1ccnc1[N+](=O)[O-])NCc1ccccc1 [BENZNIDAZOLE] as the compound, how does the Activity (Canis familiaris [1]) read?
A: The Activity was “Active”.

Q: And the Activity (Canis familiaris [2])?
A: The Activity was “Active”.

Q: What about the Activity (Canis familiaris [3]) of the same compound?
A: Its Activity is “Active”.

Q: And the Activity (Canis familiaris [4])?
A: The Activity was “Active”.

Q: What about the Activity (Canis familiaris [5]) of the same compound?
A: Its Activity is “Toxic”.

Q: And the Activity (Canis familiaris [6])?
A: The Activity was “Toxic”.

Q: And the Activity (Canis familiaris [7])?
A: The Activity was “Non-toxic”.

Q: What about the Activity (Canis familiaris [8]) of the same compound?
A: The Activity was “Non-toxic”.

Q: And the Activity (Canis familiaris [9])?
A: The Activity was “Non-toxic”.

Q: What about the Activity (Canis familiaris [10]) of the same compound?
A: The Activity was “Non-toxic”.

Q: What about the Activity (Trypanosoma cruzi [11]) of the same compound?
A: The Activity was “Non-toxic”.

Q: What about the Activity (Trypanosoma cruzi [12]) of the same compound?
A: The Activity was “Non-toxic”.

Q: And the Activity (Trypanosoma cruzi [13])?
A: The Activity was “Non-toxic”.

Q: And the Activity (Trypanosoma cruzi [14])?
A: Its Activity is “Non-toxic”.

Q: What about the Activity (Trypanosoma cruzi [15]) of the same compound?
A: Its Activity is 100%.

Q: What about the Activity (Trypanosoma cruzi [16]) of the same compound?
A: The Activity was 100%.

Q: And the Activity (Trypanosoma cruzi [17])?
A: Its Activity is 100%.

Q: And the Activity (Trypanosoma cruzi [18])?
A: Its Activity is 100%.

Q: And the Activity (Trypanosoma cruzi [19])?
A: The Activity was 0%.

Q: And the Activity (Trypanosoma cruzi [20])?
A: Its Activity is 0%.

Q: What about the Activity (Canis familiaris [21]) of the same compound?
A: The Activity was “Active”.

Q: What about the Activity (Canis familiaris [22]) of the same compound?
A: The Activity was “Active”.

Q: And the Activity (Canis familiaris [23])?
A: The Activity was “Active”.

Q: And the Activity (Canis familiaris [24])?
A: Its Activity is “Active”.

Q: And the Activity (Canis familiaris [25])?
A: The Activity was “Active”.

Q: And the Activity (Canis familiaris [26])?
A: The Activity was “Active”.

Q: And the Activity (Canis familiaris [27])?
A: Its Activity is “Active”.

Q: What about the Activity (Canis familiaris [28]) of the same compound?
A: Its Activity is “Active”.

Q: What about the Activity (Trypanosoma cruzi [29]) of the same compound?
A: The Activity was “Active”.

Q: What about the Activity (Trypanosoma cruzi [30]) of the same compound?
A: Its Activity is “Active”.

Q: What about the Activity (Trypanosoma cruzi [31]) of the same compound?
A: Its Activity is “Active”.

From ChEMBL document CHEMBL1629684, “Effects of ravuconazole treatment on parasite load and immune response in dogs experimentally infected with Trypanosoma cruzi” (Antimicrob Agents Chemother, 2010)
